# Data as given in paper PMC8415080 (Pharmacology Research & Perspectives, 2021).
# Experiments:
# [1] = molecular target: Complex I purified from bovine heart (Bos taurus, UniProt P03887+P17694+P42026); experiment: MitoTox Complex I OxPhos Activity Assay; format: biochemical
# Method in brief: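 MitoTox Complex I kit: Complex I purified from bovine heart and immunocaptured on the plate by specific antibodies. Activity followed as the decrease in absorbance at 340 nm from NADH oxidation.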
# [2] = test system: mitochondria isolated from liver of OF1; format: biochemical; details: 7.5 µM
# Method in brief: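 Polarographic measurement of oxidation and phosphorylation rates in mitochondria isolated from liver of female OF1 mice, over a range of test compound doses.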
# MDA‐MB231 cells = experiment: Mitochondrial ATP content; format: cell-based; details: Homo sapiens, MDA-MB-231, 1 h, read-out: IC50 mitochondrial ATP production
# Method in brief: (§1)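 Cells (8000/well) were incubated 18 h at 37℃ (5% CO2). Test compound was added at half‐log doses, final 10 nM–10 µM, to paired plates for 1 h, with or without 100 µM iodoacetate. ATP was read by CellTiter‐Glo luminescence: mitochondrial ATP with iodoacetate, global ATP without. Mean ± SD.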
# Hep3B cells = experiment: Mitochondrial ATP content; format: cell-based; details: Homo sapiens, 1 h, read-out: IC50 mitochondrial ATP production
# Method in brief: as §1
# U87 cells = experiment: Mitochondrial ATP content; format: cell-based; details: Homo sapiens, U-87 MG, 1 h, read-out: IC50 mitochondrial ATP production
# Method in brief: as §1
# 198 kinases = experiment: DiscoverX KiNativ in situ kinase selectivity panel on live Jurkat cells; format: cell-based; details: 10 µM
# MLK2 = MLK2 (Homo sapiens, UniProt Q02779); experiment: as above; format: cell-based; details: 10 µM
# Chain of MLK2 (Q02779 whole entry): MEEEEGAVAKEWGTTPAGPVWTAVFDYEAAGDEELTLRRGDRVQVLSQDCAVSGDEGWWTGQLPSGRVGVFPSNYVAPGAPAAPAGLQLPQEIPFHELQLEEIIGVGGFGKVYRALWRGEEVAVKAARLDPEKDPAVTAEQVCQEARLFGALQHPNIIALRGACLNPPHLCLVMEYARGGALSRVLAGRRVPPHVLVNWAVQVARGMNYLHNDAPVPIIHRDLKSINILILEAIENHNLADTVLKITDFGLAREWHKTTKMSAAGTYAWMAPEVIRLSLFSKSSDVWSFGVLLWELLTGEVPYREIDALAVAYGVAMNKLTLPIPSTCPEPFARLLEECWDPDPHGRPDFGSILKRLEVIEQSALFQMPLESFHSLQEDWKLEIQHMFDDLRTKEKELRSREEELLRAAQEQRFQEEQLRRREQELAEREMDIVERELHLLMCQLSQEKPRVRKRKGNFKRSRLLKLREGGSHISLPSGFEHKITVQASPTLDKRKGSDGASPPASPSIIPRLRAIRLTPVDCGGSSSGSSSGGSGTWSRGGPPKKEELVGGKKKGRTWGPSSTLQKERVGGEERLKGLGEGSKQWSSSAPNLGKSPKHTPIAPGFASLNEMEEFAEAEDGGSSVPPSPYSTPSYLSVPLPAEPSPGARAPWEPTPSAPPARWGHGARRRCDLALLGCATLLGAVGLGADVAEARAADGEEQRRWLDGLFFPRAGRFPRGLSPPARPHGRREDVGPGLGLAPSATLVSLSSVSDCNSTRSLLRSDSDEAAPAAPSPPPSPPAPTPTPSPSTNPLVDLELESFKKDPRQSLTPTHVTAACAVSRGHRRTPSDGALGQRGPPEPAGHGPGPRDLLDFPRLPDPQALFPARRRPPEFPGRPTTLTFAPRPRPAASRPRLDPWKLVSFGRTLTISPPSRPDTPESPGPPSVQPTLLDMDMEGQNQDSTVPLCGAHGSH
# A2AR = A2AR (Homo sapiens, UniProt P29274); experiment: Cerep in vitro safety screen, competition with reference ligand binding; details: 10 µM
# Chain of A2AR (P29274 whole entry): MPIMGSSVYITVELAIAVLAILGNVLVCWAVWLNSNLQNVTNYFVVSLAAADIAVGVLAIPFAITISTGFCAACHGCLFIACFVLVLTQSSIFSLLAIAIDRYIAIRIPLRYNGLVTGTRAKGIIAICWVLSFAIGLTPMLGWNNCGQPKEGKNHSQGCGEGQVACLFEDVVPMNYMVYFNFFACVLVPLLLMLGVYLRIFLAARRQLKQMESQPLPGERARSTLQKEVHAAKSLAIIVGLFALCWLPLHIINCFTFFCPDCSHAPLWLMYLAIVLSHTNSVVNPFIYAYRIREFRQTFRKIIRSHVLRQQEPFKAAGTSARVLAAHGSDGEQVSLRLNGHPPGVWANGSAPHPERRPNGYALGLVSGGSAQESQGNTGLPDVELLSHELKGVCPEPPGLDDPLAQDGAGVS
# Method in brief: (§2)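 Cerep in vitro safety screen: test compound at 10 µM assessed for competition with reference ligand binding across a panel of 300 receptors.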
# CCK1R = CCK1R (Homo sapiens, UniProt P32238); experiment: as above; details: 10 µM
# Chain of CCK1R (P32238 whole entry, species assumed): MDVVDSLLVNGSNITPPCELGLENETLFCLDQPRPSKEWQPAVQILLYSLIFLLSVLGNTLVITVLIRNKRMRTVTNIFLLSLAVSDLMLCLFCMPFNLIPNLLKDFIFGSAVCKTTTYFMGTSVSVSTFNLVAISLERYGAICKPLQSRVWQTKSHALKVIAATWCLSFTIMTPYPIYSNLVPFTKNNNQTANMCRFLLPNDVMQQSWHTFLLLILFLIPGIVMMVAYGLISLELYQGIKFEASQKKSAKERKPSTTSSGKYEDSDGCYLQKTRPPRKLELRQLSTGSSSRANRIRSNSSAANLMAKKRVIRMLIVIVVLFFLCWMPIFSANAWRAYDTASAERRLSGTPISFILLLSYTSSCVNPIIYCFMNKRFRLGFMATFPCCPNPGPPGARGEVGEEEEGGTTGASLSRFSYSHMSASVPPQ
# Method in brief: as §2
# CCK2R = CCK2R (Homo sapiens, UniProt P32239); experiment: as above; details: 10 µM
# Method in brief: as §2
# [3] = Plasma pharmacokinetics after intravenous and oral administration; format: in vivo, C57BL/6J mice
# Method in brief: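 Plasma pharmacokinetics in C57BL/6J mice: intravenous test compound at 3 mg/kg, and escalating oral doses of 10, 30 and 75 mg/kg.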
# [4] = Tissue distribution after single oral administration; format: in vivo, C57BL/6J mice; details: male, C57BL/6J, mouse, 30 mg/kg
# OATP1B1 = OATP1B1 (Homo sapiens, UniProt Q9Y6L6); experiment: In vitro transporter inhibition; format: in vitro ADME
# OATP1B3 = OATP1B3 (Homo sapiens, UniProt Q9NPD5); experiment: In vitro transporter inhibition; format: in vitro ADME
# Chain of OATP1B3 (Q9NPD5 whole entry): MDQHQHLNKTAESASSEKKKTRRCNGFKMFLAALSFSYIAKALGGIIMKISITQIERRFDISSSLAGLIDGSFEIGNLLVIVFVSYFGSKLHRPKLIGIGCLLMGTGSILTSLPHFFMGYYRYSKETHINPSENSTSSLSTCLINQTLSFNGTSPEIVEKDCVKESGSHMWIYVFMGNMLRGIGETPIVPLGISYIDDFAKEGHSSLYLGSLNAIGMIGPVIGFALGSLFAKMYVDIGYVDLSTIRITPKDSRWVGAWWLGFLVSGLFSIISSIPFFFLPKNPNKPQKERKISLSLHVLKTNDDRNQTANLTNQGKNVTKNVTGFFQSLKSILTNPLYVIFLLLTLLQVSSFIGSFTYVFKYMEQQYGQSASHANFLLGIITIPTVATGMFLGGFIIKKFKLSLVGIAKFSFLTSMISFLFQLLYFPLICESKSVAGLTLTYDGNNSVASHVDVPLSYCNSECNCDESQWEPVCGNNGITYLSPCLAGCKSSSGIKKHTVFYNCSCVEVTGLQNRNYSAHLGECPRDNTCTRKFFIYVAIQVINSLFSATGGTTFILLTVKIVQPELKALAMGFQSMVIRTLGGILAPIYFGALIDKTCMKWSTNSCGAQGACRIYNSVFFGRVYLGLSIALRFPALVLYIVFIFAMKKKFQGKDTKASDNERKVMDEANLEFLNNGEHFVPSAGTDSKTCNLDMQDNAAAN
# BCRP = BCRP (Homo sapiens, UniProt Q9UNQ0); experiment: In vitro transporter inhibition; format: in vitro ADME
# OAT1 = OAT1 (Homo sapiens, UniProt Q4U2R8); experiment: In vitro transporter inhibition; format: in vitro ADME
# OCT1 = OCT1 (Homo sapiens, UniProt O15245); experiment: In vitro transporter inhibition; format: in vitro ADME
# MRP2 = MRP2 (Homo sapiens, UniProt Q92887); experiment: In vitro transporter inhibition; format: in vitro ADME
# Chain of MRP2 (Q92887 whole entry, species assumed): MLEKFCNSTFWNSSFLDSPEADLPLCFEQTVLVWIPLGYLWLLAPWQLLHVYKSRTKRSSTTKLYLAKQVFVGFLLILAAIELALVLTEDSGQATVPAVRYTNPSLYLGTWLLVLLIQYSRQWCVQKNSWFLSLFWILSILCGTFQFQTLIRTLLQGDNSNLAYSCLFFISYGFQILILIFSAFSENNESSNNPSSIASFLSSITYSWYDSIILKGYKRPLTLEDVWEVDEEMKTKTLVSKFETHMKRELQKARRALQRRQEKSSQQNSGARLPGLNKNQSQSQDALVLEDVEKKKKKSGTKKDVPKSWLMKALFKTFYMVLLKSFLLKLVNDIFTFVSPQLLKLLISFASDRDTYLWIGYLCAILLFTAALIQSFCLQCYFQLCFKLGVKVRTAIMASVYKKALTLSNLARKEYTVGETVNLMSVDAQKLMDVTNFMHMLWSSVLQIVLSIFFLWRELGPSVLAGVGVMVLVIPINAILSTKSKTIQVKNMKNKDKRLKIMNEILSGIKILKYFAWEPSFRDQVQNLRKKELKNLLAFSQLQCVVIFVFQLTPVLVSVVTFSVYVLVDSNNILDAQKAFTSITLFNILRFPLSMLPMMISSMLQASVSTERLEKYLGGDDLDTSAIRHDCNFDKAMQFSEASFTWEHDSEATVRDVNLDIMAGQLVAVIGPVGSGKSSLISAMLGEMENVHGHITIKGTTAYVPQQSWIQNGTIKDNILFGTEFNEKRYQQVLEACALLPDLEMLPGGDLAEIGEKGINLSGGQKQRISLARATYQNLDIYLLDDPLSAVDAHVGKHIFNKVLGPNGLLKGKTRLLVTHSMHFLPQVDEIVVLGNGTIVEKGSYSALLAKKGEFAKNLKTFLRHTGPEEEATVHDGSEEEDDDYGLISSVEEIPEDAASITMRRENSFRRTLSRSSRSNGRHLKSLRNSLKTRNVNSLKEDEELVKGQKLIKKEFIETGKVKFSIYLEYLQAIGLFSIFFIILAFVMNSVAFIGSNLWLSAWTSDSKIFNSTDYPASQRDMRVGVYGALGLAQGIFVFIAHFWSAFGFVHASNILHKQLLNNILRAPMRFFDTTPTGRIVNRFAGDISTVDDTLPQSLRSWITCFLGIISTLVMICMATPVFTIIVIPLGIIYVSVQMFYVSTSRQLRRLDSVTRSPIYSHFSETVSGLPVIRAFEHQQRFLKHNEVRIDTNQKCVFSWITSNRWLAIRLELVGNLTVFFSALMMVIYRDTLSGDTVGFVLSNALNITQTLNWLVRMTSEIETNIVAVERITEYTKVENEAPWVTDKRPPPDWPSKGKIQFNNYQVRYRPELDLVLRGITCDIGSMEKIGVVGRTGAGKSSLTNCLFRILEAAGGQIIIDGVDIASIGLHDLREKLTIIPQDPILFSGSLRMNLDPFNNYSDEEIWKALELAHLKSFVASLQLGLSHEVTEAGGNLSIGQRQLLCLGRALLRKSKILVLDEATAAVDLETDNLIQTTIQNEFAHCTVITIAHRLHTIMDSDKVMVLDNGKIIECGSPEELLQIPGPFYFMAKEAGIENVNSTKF
# P‐gp = P‐gp (Homo sapiens, UniProt P08183); experiment: In vitro transporter inhibition; format: in vitro ADME; details: expressed in MDCKII
# ferret = experiment: Ferret model of emesis; format: in vivo; details: increasing doses; for induction of emesis (retches and vomits): 2 h test
# KARPAS 422 cells [5] = experiment: Proliferation assay; format: cell-based; details: Homo sapiens, KARPAS-422, read-out: IC50 proliferation
# KARPAS 422 cells [6] = experiment: Glucose and lactate levels; format: cell-based, human
# [7] = test system: OxPhos‐Eµ‐Myc and glycolytic‐Eµ‐Myc lymphoma cells; experiment: In vitro cell death assay; format: cell-based, mouse; details: 10 µM, 24 h, DAPI positive cells
# Method in brief: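 Primary Eμ‐Myc cells were maintained in DMEM with 10% FBS, 2‐mercaptoethanol (50 µM), L‐asparagine (0.37 mM) and HEPES (10 mM, pH 7.4). Cells (2 × 10^5/well) were exposed to test compound or DMSO for 24 h, stained with DAPI (0.5 µg/ml) and analysed by flow cytometry. Cell death = % DAPI‐positive in treated cells ÷ % DAPI‐positive in control. Mean of 4 independent experiments, 5 clones per group.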
# [8] = test system: glycolytic‐Eµ‐Myc lymphoma; experiment: B‐cell lymphoma in vivo study, glycolytic‐Eµ‐Myc; parameters: species or system C57BL/6 mice; details: 30 mg/kg p.o. QD, glycolytic‐Eµ‐Myc‐bearing mice
# Method in brief: (§3)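 Syngeneic female C57BL/6J Ola Hsd mice, 6 weeks old, received 1 × 10^5 viable Eμ‐Myc cells in PBS by tail vein. Oral dosing began 6 days later, when inguinal nodes became palpable: 30 mg/kg daily at 10 ml/kg in PEG200/Solutol HS15/water (30%/5%/65%), or vehicle alone; n = 10/group. Weight and node palpation every 2–3 days. Mice sacrificed at illness signs; node tumors and spleens weighed. Kaplan–Meier survival, log‐rank test.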
# OxPhos‐Eµ‐Myc lymphoma = experiment: B‐cell lymphoma in vivo study, OxPhos‐Eµ‐Myc; parameters: species or system C57BL/6 mice; details: 30 mg/kg p.o. QD, OxPhos‐Eµ‐Myc‐bearing mice
# Method in brief: as §3
# LL/2 cells [9] = experiment: Proliferation assay; format: cell-based; details: Mus musculus, LL/2, read-out: apparent IC50 proliferation
# LL/2 cells [10] = experiment: Apoptosis assay; format: cell-based, mouse; details: LL/2, even at 10 µM
# H460 cells [11] = experiment: Proliferation assay; format: cell-based, human
# H460 cells [12] = experiment: Apoptosis assay; format: cell-based, human
# [13] = test system: H460‐luc2 orthotopic tumors; experiment: Orthotopic H460 lung tumor model; format: in vivo, Balb/CJ‐Nude mice; details: 30 mg/kg p.o. QD from D7
# Method in brief: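 Male Balb/c Nude mice, 7 weeks old, were anaesthetised i.p. with Rompun (20 mg/kg) plus Imalgene (100 mg/kg). They were inoculated intrabronchially via an oral catheter with 25 µl of H460‐Luc2 cells at 20 million/ml in PBS. Mice were allocated by bioluminescence at D7 and dosed orally at 30 mg/kg daily for 15 days (3 mg/ml in PEG200/Solutol HS15/water 30%/5%/65%, 10 ml/kg) or vehicle; n = 9/group. Imaging at D7/D14/D21 used 12 min post i.p. D‐luciferin (2 mg). Tumors were measured at termination; t‐test.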
# H460‐LKB1 cells [14] = experiment: Total and mitochondrial ATP content; format: cell-based, human; details: H460‐LKB1, whatever the dose
# Method in brief: as §1
# H460‐LKB1 cells [15] = experiment: Apoptosis assay; format: cell-based, human; details: H460‐LKB1, even at 10 µM
# H460‐LKB1 cells [16] = experiment: mTOR/AMPK pathway signaling; format: cell-based, human; details: H460‐LKB1, within minutes after exposure
# H460 WT cells = experiment: mTOR/AMPK pathway signaling; format: cell-based, human; details: WT H460, over 60 min
# [17] = test system: mouse acute myeloid leukemia; details: ref Luna Yolba, in revision; cited from earlier work
# patients [18] = details: 18 patients with advanced solid tumors; cited from earlier work
# H460 cells [19] = experiment: Total and mitochondrial ATP content; format: cell-based, human
# Method in brief: as §1
# H460 cells [20] = experiment: Mitochondria respiration profiling; format: cell-based, human
# Method in brief: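 On the XF96, basal OCR was followed by injection of test compound doses (10X), then oligomycin (1 µg/ml), FCCP, and rotenone plus antimycin A (1 µM each). Cycles were 4 min mix, 3 min measure; control injections were medium. OCR expressed as fold of vehicle.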
# patients [21] = details: no reference given; cited from earlier work
# Chain of Complex I purified from bovine heart (P17694 34-463): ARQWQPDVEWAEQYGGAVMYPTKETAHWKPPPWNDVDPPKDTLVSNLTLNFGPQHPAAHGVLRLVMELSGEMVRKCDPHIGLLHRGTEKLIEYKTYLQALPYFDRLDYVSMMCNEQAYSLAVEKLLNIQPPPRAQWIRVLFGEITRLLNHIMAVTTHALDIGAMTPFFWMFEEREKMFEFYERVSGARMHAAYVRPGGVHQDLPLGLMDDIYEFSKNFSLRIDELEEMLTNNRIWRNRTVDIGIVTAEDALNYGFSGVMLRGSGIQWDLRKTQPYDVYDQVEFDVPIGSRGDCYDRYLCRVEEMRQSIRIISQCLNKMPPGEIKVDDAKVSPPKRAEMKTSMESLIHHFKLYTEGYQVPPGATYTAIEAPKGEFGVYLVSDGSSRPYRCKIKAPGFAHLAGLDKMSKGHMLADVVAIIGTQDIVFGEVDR
# Chain of Complex I purified from bovine heart (P42026 38-216): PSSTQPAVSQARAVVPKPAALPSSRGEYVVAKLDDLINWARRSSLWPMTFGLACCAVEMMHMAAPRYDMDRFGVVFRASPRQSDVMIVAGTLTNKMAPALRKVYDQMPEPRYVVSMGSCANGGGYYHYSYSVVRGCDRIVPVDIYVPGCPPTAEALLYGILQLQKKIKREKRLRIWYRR
# Chain of Complex I purified from bovine heart (P03887 whole entry): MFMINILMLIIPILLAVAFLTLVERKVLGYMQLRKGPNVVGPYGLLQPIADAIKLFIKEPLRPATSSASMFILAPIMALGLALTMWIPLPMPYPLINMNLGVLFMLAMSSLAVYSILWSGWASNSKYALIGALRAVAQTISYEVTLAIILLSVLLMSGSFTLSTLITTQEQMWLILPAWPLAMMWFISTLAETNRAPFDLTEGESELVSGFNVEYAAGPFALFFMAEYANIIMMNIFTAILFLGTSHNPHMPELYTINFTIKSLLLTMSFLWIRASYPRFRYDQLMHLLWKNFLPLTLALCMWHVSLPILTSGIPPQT
smiles,measurement,setting,value
"COc1ccc(C(O)COc2ccc(-c3csc(-c4ccc(OCC(O)c5ccc(OC)c(OC)c5)cc4)n3)cc2)cc1OC (stereo not shown) [EVT‐701, 1‐(3,4‐dimethoxyphenyl)‐2‐[4‐[2‐[4‐[2‐(3,4‐dimethoxyphenyl)‐2‐hydroxy‐ethoxy]phenyl]‐thiazol‐4‐yl]‐phenoxy]ethanol]",IC50,[1],300 nM
same,inhibition of NADH oxidation and phosphorylation of ADP into ATP,[2],80%
same,IC50,MDA‐MB231 cells,52 ± 18 nM
same,IC50,Hep3B cells,81 ± 12 nM
same,IC50,U87 cells,74 ± 38 nM
same,"inhibition of kinase activity, any of the 198 kinases of the panel",198 kinases,≤ 30%
same,increase of MLK2 activity,MLK2,more than 30%
same,decrease of ligand binding to A2AR,A2AR,more than 50%
same,increase of ligand binding to CCK1R,CCK1R,more than 50%
same,increase of ligand binding to CCK2R,CCK2R,more than 50%
same,F (bioavailability),"[3]; AUC of 10 mg/kg oral dose vs AUC of intravenous dose, 10 mg/kg",64%
same,half-life,"[3]; C57BL/6J, mouse, plasma, po, 10 mg/kg",4.1 h
same,dose‐proportionality,"[3]; oral 10, 30 and 75 mg/kg",conserved from 10 to 75 mg/kg
same,Kp,[4]; brain,0.25
same,Kp,[4]; heart,4.2
same,Kp,[4]; kidney,4.5
same,Kp,[4]; liver,5.9
same,Kp,[4]; lung,2.3
same,Kp,[4]; pancreas,4.5
same,IC50,OATP1B1,1100 ± 100 nM
same,IC50,OATP1B3,2400 ± 200 nM
same,IC50,BCRP,4100 ± 2700 nM
same,IC50,OAT1,> 30000 nM
same,IC50,OCT1,> 30000 nM
same,IC50,MRP2,> 30000 nM
same,P‐gp transport,P‐gp,not affected
same,what limited dose escalation,ferret,by solubility
same,induction of emesis (retches and vomits),ferret,didn't
same,IC50,KARPAS 422 cells [5],188 ± 50 nM
same,glucose consumption and lactate release,KARPAS 422 cells [6],increased glucose consumption and lactate release
same,"sensitivity to cell death induction, OxPhos‐Eµ‐Myc vs glycolytic‐Eµ‐Myc cells",[7],more sensitive
same,overall survival,[8],no effect
same,weight of lymphomas vs Vehicle,[8],similar
same,progression‐free survival,[8]; data not shown,no effect
same,lymphomas harvested vs Vehicle,OxPhos‐Eµ‐Myc lymphoma,significantly smaller
same,overall survival,OxPhos‐Eµ‐Myc lymphoma,significant increase
same,progression‐free survival,OxPhos‐Eµ‐Myc lymphoma; not shown,significant increase
same,IC50,LL/2 cells [9],295 ± 52 nM
same,cell death induction,LL/2 cells [10],no significant cell death
same,IC50,"H460 cells [11]; Homo sapiens, NCI-H460, read-out: apparent IC50 proliferation",68 ± 27 nM
same,IC50,"H460 cells [12]; Homo sapiens, NCI-H460, read-out: IC50 apoptosis induction",96 ± 28 nM
same,decrease of tumor volume at D21,[13],60%
same,total ATP,H460‐LKB1 cells [14],remains unchanged
same,induction of apoptosis,H460‐LKB1 cells [15],no induction of apoptosis
same,"phosphorylation of 4E‐BP1 (Serine 65), Raptor and ACC downstream of AMPK",H460‐LKB1 cells [16],increased phosphorylation state
same,"4E‐BP1, Raptor and ACC phosphorylation",H460 WT cells,unaffected
same,rescue of inhibitory effect on respiration,[17],rescued by succinate
Cc1nc(-c2nc(-c3ccc(OC(F)(F)F)cc3)no2)nn1Cc1cccc(N2CCC(S(C)(=O)=O)CC2)c1 [IACS‐010759],tolerability in phase 1,patients [18],well‐tolerated
"Cc1cc(-c2nc(-c3ccc(OC(F)(F)F)cc3)no2)nn1Cc1ccnc(N2CCN(C3CC3)CC2)c1 [BAY87‐2243, reference compound]",what limited dose escalation,ferret,limited by toxicity
same,induction of emesis (retches and vomits),ferret,induced retches and vomits from half of the first patient Cmax
same,dose at which mitochondrial ATP production is significantly inhibited,H460 cells [19],less than or equal to 1 nM
same,dose at which an effect on OCR is detected,H460 cells [20],above 100 nM
same,dose at which proliferation is significantly inhibited,H460 cells [11]; H460,less than or equal to 1 nM
same,dose at which apoptosis is significantly affected (printed: inhibited),H460 cells [12]; H460,less than or equal to 1 nM
same,"emesis in patients, clinical phase 1",patients [21],induction of emesis in patients
